Measurements: ChEMBL document CHEMBL1151771, “Lanostane-type triterpenes from the mushroom Astraeus pteridis with antituberculosis activity” (J Nat Prod, 2008)
In brackets after ≈: the same amount, converted by molar mass.

How the values were obtained:
[1] = test system: Mycobacterium tuberculosis; assay: Antimicrobial activity against Mycobacterium tuberculosis H37Rv by Alamar blue assay; type: functional
In short: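 M. tuberculosis H37Rv (ATCC27294) in microplate Alamar Blue assay, fluorescence read-out. MIC taken as lowest concentration giving 90% fluorescence reduction relative to controls. Rifampin run in each test as positive quality control.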

Vero = assay: Cytotoxicity against african green monkey Vero cells upto 100 uM; type: cell-based; details: chlorocebus sabaeus
In short: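 Vero cells (ATCC CCL-81) tested with a nonradioactive cell proliferation (CellTiter 96) assay. IC50 taken as the reciprocal dilution giving 50% inhibition of Vero cells.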

SMILES: C[C@H]([C@@H]1CC[C@H](C)C(=O)O1)[C@H]1CC[C@@]2(C)C3=C(CC[C@]12C)[C@@]1(C)CC[C@@H](O)C(C)(C)[C@@H]1CC3
- MIC [1]: 58 µg/mL (≈ 127 µM)
- Activity (Vero): Non-toxic

SMILES: C[C@H]([C@@H]1CC[C@H](C)C(=O)O1)[C@H]1CC[C@@]2(C)C3=C(CC[C@]12C)[C@@]1(C)CCC(=O)C(C)(C)[C@@H]1CC3 [ASTRAHYGRONE]
- MIC [1]: 64 µg/mL (≈ 141 µM)
- Activity (Vero): Non-toxic

SMILES: C[C@H]([C@@H]1CC[C@H](C)[C@@H](O)O1)[C@H]1CC[C@@]2(C)C3=C(CC[C@]12C)[C@@]1(C)CC[C@@H](O)C(C)(C)[C@@H]1CC3
- MIC [1]: 34 µg/mL (≈ 74.1 µM)
- Activity (Vero): Non-toxic

SMILES: C[C@H]([C@@H]1CC[C@H](C)[C@@H](O)O1)[C@H]1CC[C@@]2(C)C3=C(CC[C@]12C)[C@@]1(C)CC[C@H](O)C(C)(C)[C@@H]1CC3 [ASTRAPTERIDIOL]
- MIC [1]: > 64 µg/mL
- Activity (Vero): Non-toxic

SMILES: C[C@H]([C@@H]1CC[C@H](C)[C@@H](O)O1)[C@H]1CC[C@@]2(C)C3=C(CC[C@]12C)[C@@]1(C)CCC(=O)C(C)(C)[C@@H]1CC3 [ASTRAPTERIDONE]
- MIC [1]: > 64 µg/mL
- Activity (Vero): Non-toxic
